Assay [1] has as its target T1, Angiotensin-converting enzyme (Oryctolagus cuniculus) (UniProt P12822).
T1 sequence (whole entry): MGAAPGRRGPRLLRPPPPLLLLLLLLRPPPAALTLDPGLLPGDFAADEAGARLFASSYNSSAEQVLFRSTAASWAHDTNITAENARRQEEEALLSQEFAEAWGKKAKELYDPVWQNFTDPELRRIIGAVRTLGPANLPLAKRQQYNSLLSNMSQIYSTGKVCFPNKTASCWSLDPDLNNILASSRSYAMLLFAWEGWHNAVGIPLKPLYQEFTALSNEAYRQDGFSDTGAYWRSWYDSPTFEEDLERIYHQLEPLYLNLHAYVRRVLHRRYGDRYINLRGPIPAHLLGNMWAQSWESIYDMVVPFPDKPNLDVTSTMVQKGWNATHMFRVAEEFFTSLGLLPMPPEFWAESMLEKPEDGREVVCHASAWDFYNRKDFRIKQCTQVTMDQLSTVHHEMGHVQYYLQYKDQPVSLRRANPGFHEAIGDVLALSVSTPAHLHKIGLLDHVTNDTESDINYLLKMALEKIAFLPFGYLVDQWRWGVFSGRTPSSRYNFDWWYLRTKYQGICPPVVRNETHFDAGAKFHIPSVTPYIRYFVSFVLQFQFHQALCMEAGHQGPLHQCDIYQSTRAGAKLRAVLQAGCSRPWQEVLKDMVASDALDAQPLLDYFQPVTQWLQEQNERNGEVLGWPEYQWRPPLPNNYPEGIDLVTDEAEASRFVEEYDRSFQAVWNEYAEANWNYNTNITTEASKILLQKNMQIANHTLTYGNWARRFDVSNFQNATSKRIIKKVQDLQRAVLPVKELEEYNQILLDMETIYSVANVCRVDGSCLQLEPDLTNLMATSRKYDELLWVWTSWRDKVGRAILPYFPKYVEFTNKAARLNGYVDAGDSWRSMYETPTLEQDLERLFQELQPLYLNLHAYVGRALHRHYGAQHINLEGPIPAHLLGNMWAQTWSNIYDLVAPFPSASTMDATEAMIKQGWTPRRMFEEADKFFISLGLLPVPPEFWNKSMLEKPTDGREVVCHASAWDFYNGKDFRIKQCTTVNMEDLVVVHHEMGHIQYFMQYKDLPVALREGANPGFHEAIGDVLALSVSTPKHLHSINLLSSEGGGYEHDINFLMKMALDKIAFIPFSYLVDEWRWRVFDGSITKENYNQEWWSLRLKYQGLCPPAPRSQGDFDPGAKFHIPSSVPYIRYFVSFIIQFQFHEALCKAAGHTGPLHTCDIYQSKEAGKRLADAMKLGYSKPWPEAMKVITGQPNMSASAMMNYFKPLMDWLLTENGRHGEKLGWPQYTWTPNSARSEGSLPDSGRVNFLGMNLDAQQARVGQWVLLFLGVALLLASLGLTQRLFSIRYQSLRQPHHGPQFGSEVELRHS
Briefly: Inhibition of rabbit lung ACE assessed as hydrolysis of hippuryl-histidyl-leucine to hippuric acid and histidyl-leucine at 1 uM after 30 mins relative to control. In outline:
(§1)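 Enzyme is the supernatant of rabbit lung acetone powder homogenized in 0.05 M sodium borate pH 8.2 with 0.3 M NaCl and 0.5% Triton X-100 at 4 °C, spun 15,000 rpm for 60 min. Reaction uses borate/NaCl buffer and 5 mM HHL stock, 30 min at 37 °C. Hippuric acid read colorimetrically at 410 nm, in triplicate. % inhibition = 100 − (A_test/A_control)×100. Single-point screen at 1.0 µM; IC₅₀ from plots of % inhibition against serial concentrations.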

For a further assay, the system named is A549. Briefly: Cytotoxicity against human A549 cells assessed as cell survival after 24 hrs by MTT assay. In kind it is cell-based. As to conditions: A549, 24 h. In outline: (§2)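 HEK 293 (normal) and A549 (cancer) cells seeded at 1×10^4 cells/well in DMEM with 10% FBS, grown 24 h at 37 °C under CO₂, then exposed to compounds alongside vehicle control for 24 h. MTT (5 mg/mL, 10 µl) added for 4 h, formazan dissolved in DMSO, absorbance read at 540 nm. Survival relative to control cells; EC₅₀ by probit analysis.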

In assay [2] the target is T2, Angiotensin-converting enzyme (Oryctolagus cuniculus, UniProt P12822).
T2 sequence (P12822 whole entry): T1 sequence (whole entry)
Briefly: Inhibition of rabbit lung ACE assessed as hydrolysis of hippuryl-histidyl-leucine to hippuric acid and histidyl-leucine after 30 mins. In outline:
as §1

The next assay has as its system HEK293. Briefly: Cytotoxicity against HEK293 cells assessed as cell survival after 24 hrs by MTT assay. As to conditions: Homo sapiens, HEK293, 24 h. The format is cell-based. In a few lines:
as §2

The nature of assay [3]: Ratio of IC50 for rabbit lung ACE to IC50 for HEK293 cells.
Assay [4] can be described thus: Ratio of IC50 for rabbit lung ACE to IC50 for human A549 cells.

This note sets out measurements from ChEMBL document CHEMBL2412986, “Design, synthesis and evaluation of novel 2-hydroxypyrrolobenzodiazepine-5,11-dione analogues as potent angiotensin converting enzyme (ACE) inhibitors” (Bioorg Med Chem, 2013).

Consider `O=C1[C@@H]2C[C@@H](O)CN2C(=O)c2ccccc2N1Cc1ccc([N+](=O)[O-])cc1`, for which, in assay [1], the inhibition came to 28%.
Regarding `CCOC(=O)[C@H](CCc1ccccc1)N[C@@H](C)C(=O)N1[C@H](C(=O)O)C[C@@H]2CCC[C@@H]21` [RAMIPRIL], the IC50 in the assay on A549 was 392 µM; in assay [2], 0.253 µM; with HEK293, 414 µM.
With `COc1cc(CN2C(=O)[C@@H]3C[C@@H](O)CN3C(=O)c3ccccc32)cc(OC)c1OC`, the IC50 in the assay on A549 stood at 419 µM; in assay [2], 0.376 µM; in the assay with HEK293, 331 µM. For the same molecule, the “Ratio IC50” value in assay [3] and in assay [4] was 1000 each time. Moreover, in assay [1], the inhibition came out at 91%.
For the molecule `O=C1[C@@H]2C[C@@H](O)CN2C(=O)c2ccccc2N1Cc1ccc([N+](=O)[O-])c(Cl)c1`, the inhibition in assay [1] amounted to 28%.
With `O=C1[C@@H]2C[C@@H](O)CN2C(=O)c2ccccc2N1Cc1cc(Br)cs1`, the results for the IC50 (in the assay on A549; in assay [2]; with HEK293) were 361 µM, 0.272 µM and 281 µM, respectively. In addition, the “Ratio IC50” value in assay [3] and in assay [4] was 1000 each time. Moreover, the inhibition in assay [1] amounted to 80%.
Regarding `O=C1Nc2ccccc2C(=O)N2C[C@H](O)C[C@@H]12`, in assay [1], the inhibition was determined as 57%.
On the same count and under the same terms, with `COc1ccc(CN2C(=O)[C@@H]3C[C@@H](O)CN3C(=O)c3ccccc32)cc1` the figure was 28%.
Consider `COC(=O)c1ccc(CN2C(=O)[C@@H]3C[C@@H](O)CN3C(=O)c3ccccc32)cc1`, for which the inhibition in assay [1] was 28%.
Turning to `O=C1[C@@H]2C[C@@H](O)CN2C(=O)c2ccccc2N1Cc1cccc2c1oc1ccccc12`, the inhibition in assay [1] is 28%.
Same read-out and setting: with `O=C1[C@@H]2C[C@@H](O)CN2C(=O)c2ccccc2N1Cc1cccc(Cl)c1` the figure was 28%; with `CCOC(=O)CN1C(=O)[C@@H]2C[C@@H](O)CN2C(=O)c2ccccc21`, 28%.
`O=C1[C@@H]2C[C@@H](O)CN2C(=O)c2ccccc2N1Cc1ccc(Cl)c(F)c1`: the inhibition in assay [1] amounted to 28%.
Regarding `O=C1[C@@H]2C[C@@H](O)CN2C(=O)c2ccccc2N1Cc1ccc(Br)cc1`, the results for the IC50 (in the assay with A549; in assay [2]; with HEK293) were 487 µM, 0.658 µM and 496 µM, respectively. In addition, the “Ratio IC50” value in assay [3] and in assay [4] was 1000 each time. For the same molecule, the inhibition in assay [1] was 75%.
Turning to `O=C(O)c1ccc(CN2C(=O)[C@@H]3C[C@@H](O)CN3C(=O)c3ccccc32)cc1`, the inhibition in assay [1] is 28%.
Still for that read-out and setting: with `O=C1[C@@H]2C[C@@H](O)CN2C(=O)c2ccccc2N1Cc1cc(F)cc(F)c1` the figure was 28%; with `CC(=O)CN1C(=O)[C@@H]2C[C@@H](O)CN2C(=O)c2ccccc21`, 28%; with `Nc1ccc(CN2C(=O)[C@@H]3C[C@@H](O)CN3C(=O)c3ccccc32)cc1`, 28%.
For the molecule `O=C(CN1C(=O)[C@@H]2C[C@@H](O)CN2C(=O)c2ccccc21)c1ccc(Cl)cc1`, the inhibition in assay [1] amounted to 28%.
As to `O=C(CN1C(=O)[C@@H]2C[C@@H](O)CN2C(=O)c2ccccc21)c1ccc(Br)cc1`, the inhibition in assay [1] was determined as 28%.
For the molecule `CCOC(=O)[C@H](CCc1ccccc1)N[C@H]1CCc2ccccc2N(CC(=O)O)C1=O` [BENAZEPRIL], the IC50 with A549 was 358 µM; in assay [2], 0.212 µM; in the assay with HEK293 it was 301 µM.
Consider `O=C1[C@@H]2C[C@@H](O)CN2C(=O)c2ccccc2N1Cc1c(F)c(F)c(F)c(F)c1F`, for which the inhibition in assay [1] was 28%.
Consider `CN1C(=O)[C@@H]2C[C@@H](O)CN2C(=O)c2ccccc21`, for which, in assay [1], the inhibition was found to be 28%.
Same read-out and setting: with `COc1cccc(CN2C(=O)[C@@H]3C[C@@H](O)CN3C(=O)c3ccccc32)c1` the figure was 28%.
On the same count and under the same terms, with `O=C1[C@@H]2C[C@@H](O)CN2C(=O)c2ccccc2N1Cc1cc(F)cc(F)c1Cl` the figure was 28%.
On to `NCCCC[C@H](N[C@@H](CCc1ccccc1)C(=O)O)C(=O)N1CCC[C@H]1C(=O)O` [LISINOPRIL ANHYDROUS], for which the half-inhibitory concentration (IC50) in the assay on A549 worked out at 307 µM; in assay [2], 0.262 µM; in the assay with HEK293, 443 µM.
Regarding `O=C1[C@@H]2C[C@@H](O)CN2C(=O)c2ccccc2N1Cc1cccc(Br)c1`, the IC50 in the assay on A549 came out at 400 µM; in assay [2], 0.418 µM; with HEK293, 398 µM. In addition, the “Ratio IC50” value in assay [3] and in assay [4] was 1000 throughout. The inhibition in assay [1] is 86%.
